Assay results: ChEMBL document CHEMBL2062435, “Synthesis and in vitro antibacterial activity of gemifloxacin derivatives containing a substituted benzyloxime moiety” (2012)

Tests used:
Format in all cases: functional
Streptococcus pneumoniae [1] = test: Ratio of levofloxacin MIC to compound MIC for extended spectrum beta-lactamases-producing Streptococcus pneumoniae 10-1 after 18-24 hrs by two-fold serial dilution method
Pseudomonas aeruginosa [2] = test: Antimicrobial activity against extended spectrum beta-lactamases-producing Pseudomonas aeruginosa 10-9 after 18-24 hrs by two-fold serial dilution method
Method in brief: (§1)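 Agar-medium twofold serial dilution against Gram-positive and Gram-negative strains; MIC taken as the lowest compound concentration giving complete inhibition of bacterial growth after incubation at 35 °C for 18-24 h.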

[3] = tested on: Staphylococcus epidermidis; test: Ratio of levofloxacin MIC to compound MIC for extended spectrum beta-lactamases-producing methicillin-sensitive Staphylococcus epidermidis 10-11 after 18-24 hrs by two-fold serial dilution method
Method in brief: (§2)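 MICs were determined by the standard twofold serial dilution method on agar media against the test strains, with levofloxacin run as a reference. MIC is the lowest concentration giving complete inhibition of bacterial growth after 18–24 h incubation at 35 °C. The ratio is levofloxacin MIC divided by test-compound MIC.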

Staphylococcus aureus = test: Ratio of levofloxacin MIC to compound MIC for Staphylococcus aureus ATCC […] after 18-24 hrs by two-fold serial dilution method
Pseudomonas aeruginosa [4] = test: Antimicrobial activity against extended spectrum beta-lactamases-producing Pseudomonas aeruginosa 10-18 after 18-24 hrs by two-fold serial dilution method; method in brief: as §1
Streptococcus pneumoniae [5] = test: Ratio of levofloxacin MIC to compound MIC for extended spectrum beta-lactamases-producing Streptococcus pneumoniae 10-4 after 18-24 hrs by two-fold serial dilution method; method in brief: as §2
Streptococcus pneumoniae [6] = test: Antimicrobial activity against extended spectrum beta-lactamases-producing Streptococcus pneumoniae 10-4 after 18-24 hrs by two-fold serial dilution method; method in brief: as §1
Escherichia coli [7] = test: Antimicrobial activity against Escherichia coli 10-1 after 18-24 hrs by two-fold serial dilution method; method in brief: as §1
Enterococcus faecium [8] = test: Ratio of levofloxacin MIC to compound MIC for Enterococcus faecium 10-5 after 18-24 hrs by two-fold serial dilution method
Enterococcus faecalis [9] = test: Antimicrobial activity against Enterococcus faecalis 10-7 after 18-24 hrs by two-fold serial dilution method; method in brief: as §1
Enterococcus faecalis [10] = test: Antimicrobial activity against Enterococcus faecalis 10-6 after 18-24 hrs by two-fold serial dilution method; method in brief: as §1
Enterococcus faecalis [11] = test: Ratio of gemifloxacin MIC to compound MIC for Enterococcus faecalis 10-5 after 18-24 hrs by two-fold serial dilution method
Escherichia coli [12] = test: Antimicrobial activity against extended spectrum beta-lactamases-producing Escherichia coli 10-2 after 18-24 hrs by two-fold serial dilution method; method in brief: as §1
Pseudomonas aeruginosa [13] = test: Antimicrobial activity against extended spectrum beta-lactamases-producing Pseudomonas aeruginosa 10-15 after 18-24 hrs by two-fold serial dilution method; method in brief: as §1
Enterococcus faecium [14] = test: Antimicrobial activity against Enterococcus faecium 10-5 after 18-24 hrs by two-fold serial dilution method; method in brief: as §1
Enterococcus faecium [15] = test: Ratio of gemifloxacin MIC to compound MIC for Enterococcus faecium 10-9 after 18-24 hrs by two-fold serial dilution method
Enterococcus faecalis [16] = test: Ratio of levofloxacin MIC to compound MIC for Enterococcus faecalis 10-6 after 18-24 hrs by two-fold serial dilution method
Escherichia coli [17] = test: Antimicrobial activity against Escherichia coli ATCC 25922 after 18-24 hrs by two-fold serial dilution method; method in brief: as §1
Klebsiella pneumoniae [18] = test: Antimicrobial activity against Klebsiella pneumoniae 10-2 after 18-24 hrs by two-fold serial dilution method; method in brief: as §1
Klebsiella pneumoniae [19] = test: Antimicrobial activity against Klebsiella pneumoniae 10-4 after 18-24 hrs by two-fold serial dilution method; method in brief: as §1
[20] = tested on: Staphylococcus epidermidis; test: Ratio of gemifloxacin MIC to compound MIC for extended spectrum beta-lactamases-producing methicillin-sensitive Staphylococcus epidermidis 10-15 after 18-24 hrs by two-fold serial dilution method
Klebsiella pneumoniae [21] = test: Antimicrobial activity against extended spectrum beta-lactamases-producing Klebsiella pneumoniae 10-1 after 18-24 hrs by two-fold serial dilution method; method in brief: as §1
Escherichia coli [22] = test: Antimicrobial activity against Escherichia coli 10-2 after 18-24 hrs by two-fold serial dilution method; method in brief: as §1

SMILES: COc1ccc(OC)c(CO/N=C2\CN(c3nc4c(cc3F)c(=O)c(C(=O)O)cn4C3CC3)CC2CN)c1.CS(=O)(=O)O (racemic)
- Ratio (Streptococcus pneumoniae [1]): 8
- MIC (Pseudomonas aeruginosa [2]): > 128 µg/mL
- Ratio [3]: 8
- Ratio (Staphylococcus aureus): 8
- MIC (Pseudomonas aeruginosa [4]): > 128 µg/mL
- Ratio (Streptococcus pneumoniae [5]): 8
- MIC (Streptococcus pneumoniae [6]): 0.015 µg/mL
- MIC (Escherichia coli [7]): > 128 µg/mL
- Ratio (Enterococcus faecium [8]): 8
- MIC (Enterococcus faecalis [9]): 0.25 µg/mL
- MIC (Enterococcus faecalis [10]): 4 µg/mL
- Ratio (Enterococcus faecalis [11]): 2
- MIC (Escherichia coli [12]): > 128 µg/mL
- MIC (Pseudomonas aeruginosa [13]): > 128 µg/mL
- MIC (Enterococcus faecium [14]): 4 µg/mL
- Ratio (Enterococcus faecium [15]): 2
- Ratio (Enterococcus faecalis [16]): 8
- MIC (Escherichia coli [17]): 0.06 µg/mL
- MIC (Klebsiella pneumoniae [18]): > 128 µg/mL
- MIC (Klebsiella pneumoniae [19]): > 128 µg/mL
- Ratio [20]: 2
- MIC (Klebsiella pneumoniae [21]): > 128 µg/mL
- MIC (Escherichia coli [22]): > 128 µg/mL
